# Measured values reported in paper PMC3302728 (Nature Communications, 2011).
# Tests used:
# [1] = biological target: GluN2D ligand-binding domain (Rattus norvegicus, UniProt Q62645, DEL565-685); assay: X-ray crystallography; conditions: co-crystal with 10 mM ligand; D1-D2 cleft
# [2] = biological target: GluN1/GluN2D NMDA receptor (Rattus norvegicus, UniProt P35439+Q62645); assay: EC50 of agonist response; assay type: cell-based
# Outline: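 Xenopus laevis oocytes injected with 5-10 ng cRNA (GluN1:GluN2 ratio 1:2), stored at 15°C, recorded 2-4 days later at 23°C. Two-electrode voltage clamp at -30 to -60 mV in pH 7.4 HEPES bath with Ba2+ and 30 μM glycine. Concentration-response curves fitted per oocyte with a Hill equation to give EC50 and Hill coefficient.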
# GluN2D ligand-binding domain, sequence (Q62645 424-564, stated change not applied): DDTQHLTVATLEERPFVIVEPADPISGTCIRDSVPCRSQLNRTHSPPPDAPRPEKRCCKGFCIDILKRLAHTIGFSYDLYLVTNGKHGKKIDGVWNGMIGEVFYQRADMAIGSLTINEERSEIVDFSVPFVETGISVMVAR
# GluN2D ligand-binding domain, sequence (Q62645 686-827, stated change not applied): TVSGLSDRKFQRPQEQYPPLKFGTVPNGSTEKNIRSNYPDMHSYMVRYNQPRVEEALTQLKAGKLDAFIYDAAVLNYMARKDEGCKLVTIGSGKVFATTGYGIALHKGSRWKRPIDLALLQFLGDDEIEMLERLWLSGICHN
# GluN1/GluN2D NMDA receptor, sequence (Q62645 28-1323, other chains not shown): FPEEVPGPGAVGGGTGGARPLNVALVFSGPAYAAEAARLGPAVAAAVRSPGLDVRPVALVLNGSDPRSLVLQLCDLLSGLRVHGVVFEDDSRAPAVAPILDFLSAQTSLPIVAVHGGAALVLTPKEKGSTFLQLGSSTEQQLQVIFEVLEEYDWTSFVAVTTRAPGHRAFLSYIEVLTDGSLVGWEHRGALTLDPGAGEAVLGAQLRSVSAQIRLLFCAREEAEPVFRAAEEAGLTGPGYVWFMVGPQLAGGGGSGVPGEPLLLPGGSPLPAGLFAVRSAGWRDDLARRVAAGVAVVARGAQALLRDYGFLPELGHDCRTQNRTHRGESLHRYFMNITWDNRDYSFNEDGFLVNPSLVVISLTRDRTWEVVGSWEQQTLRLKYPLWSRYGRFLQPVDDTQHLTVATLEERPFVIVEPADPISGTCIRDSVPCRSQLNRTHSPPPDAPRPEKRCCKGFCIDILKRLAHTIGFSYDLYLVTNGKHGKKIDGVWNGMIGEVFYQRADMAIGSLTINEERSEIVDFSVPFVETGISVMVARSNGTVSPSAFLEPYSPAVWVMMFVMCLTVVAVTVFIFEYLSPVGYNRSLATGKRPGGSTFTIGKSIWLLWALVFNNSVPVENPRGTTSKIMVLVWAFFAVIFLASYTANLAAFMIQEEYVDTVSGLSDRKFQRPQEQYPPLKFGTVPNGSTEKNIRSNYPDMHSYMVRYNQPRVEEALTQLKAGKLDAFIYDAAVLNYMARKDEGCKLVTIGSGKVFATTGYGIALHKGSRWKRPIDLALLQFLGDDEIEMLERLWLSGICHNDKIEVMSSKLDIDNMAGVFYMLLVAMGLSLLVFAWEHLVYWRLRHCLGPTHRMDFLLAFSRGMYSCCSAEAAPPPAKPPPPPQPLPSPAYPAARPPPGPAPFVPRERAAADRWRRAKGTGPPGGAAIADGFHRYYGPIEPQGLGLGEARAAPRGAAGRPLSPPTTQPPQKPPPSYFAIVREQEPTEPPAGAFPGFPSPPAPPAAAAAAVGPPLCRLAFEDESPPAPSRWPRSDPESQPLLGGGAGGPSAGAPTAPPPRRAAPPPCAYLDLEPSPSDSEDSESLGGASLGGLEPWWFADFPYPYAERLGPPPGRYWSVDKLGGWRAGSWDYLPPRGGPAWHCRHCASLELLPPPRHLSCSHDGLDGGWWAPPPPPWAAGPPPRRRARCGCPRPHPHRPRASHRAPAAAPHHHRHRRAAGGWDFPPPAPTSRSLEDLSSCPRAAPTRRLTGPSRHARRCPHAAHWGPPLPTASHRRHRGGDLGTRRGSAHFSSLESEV
EC50 [2] [µM],Compound,X-ray crystallography [1]
,N[C@H](CCC(=O)O)C(=O)O [D-glutamate],"GluN2D ligand-binding domain structures in complex with D- and L-glutamate, L-aspartate, and NMDA"
,N[C@@H](CCC(=O)O)C(=O)O [L-glutamate],"GluN2D ligand-binding domain structures in complex with D- and L-glutamate, L-aspartate, and NMDA"
5,N[C@@H](CC(=O)O)C(=O)O [L-aspartate],"GluN2D ligand-binding domain structures in complex with D- and L-glutamate, L-aspartate, and NMDA"
